Assay results reported in ChEMBL document CHEMBL3091355, “Designing and synthesis of novel antimicrobial heterocyclic analogs of fatty acids” (2013).
Values after ≈ are worked out from the molar mass of the structure shown.

Legend:
Type in all cases: functional
Klebsiella pneumoniae [1] = assay: Antibacterial activity against Klebsiella pneumoniae clinical isolate after 24 hrs by broth micro dilution method
Streptococcus pyogenes [2] = assay: Antibacterial activity against Streptococcus pyogenes clinical isolate after 24 hrs by broth micro dilution method
Candida parapsilosis [3] = assay: Fungicidal activity against Candida parapsilosis by micro dilution method; conditions: Lodderomyces parapsilosis
Candida parapsilosis [4] = assay: Fungicidal activity against Candida parapsilosis clinical isolate by micro dilution method; conditions: Lodderomyces parapsilosis
Candida albicans [5] = assay: Antifungal activity against Candida albicans clinical isolate after 20 hrs by agar dilution method
Pseudomonas aeruginosa [6] = assay: Antibacterial activity against Pseudomonas aeruginosa ATCC 27853 after 24 hrs by disc diffusion method
Procedure, shortened: (§1)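 Disk diffusion on agar; activity measured as the halo zone of inhibition around the disk.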

Klebsiella pneumoniae [7] = assay: Bactericidal activity against Klebsiella pneumoniae clinical isolate after 18 to 24 hrs; conditions: read-out: MBC99.9
Staphylococcus aureus [8] = assay: Antibacterial activity against Staphylococcus aureus after 24 hrs by disc diffusion method; procedure, shortened: as §1
Escherichia coli [9] = assay: Antibacterial activity against Escherichia coli ATCC 25922 after 24 hrs by disc diffusion method; procedure, shortened: as §1
Candida albicans [10] = assay: Fungicidal activity against Candida albicans by micro dilution method
Staphylococcus aureus [11] = assay: Antibacterial activity against Staphylococcus aureus after 24 hrs by broth micro dilution method
Procedure, shortened: (§2)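 MIC by broth microdilution; growth read visually and spectrophotometrically. MIC taken as the lowest concentration giving complete inhibition of bacterial growth.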

Nakaseomyces glabratus [12] = assay: Antifungal activity against Candida glabrata after 20 hrs by agar dilution method
Streptococcus pyogenes [13] = assay: Bactericidal activity against Streptococcus pyogenes clinical isolate after 18 to 24 hrs; conditions: read-out: MBC99.9
Pseudomonas aeruginosa [14] = assay: Bactericidal activity against Pseudomonas aeruginosa ATCC 27853 after 18 to 24 hrs; conditions: read-out: MBC99.9
Procedure, shortened: (§3)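 MBC taken as the lowest concentration that killed the bacteria completely.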

Candida parapsilosis [15] = assay: Antifungal activity against Candida parapsilosis after 20 hrs by agar dilution method; conditions: Lodderomyces parapsilosis
Escherichia coli [16] = assay: Antibacterial activity against Escherichia coli ATCC 25922 after 24 hrs by broth micro dilution method; conditions: ATCC 25922, 24 h; procedure, shortened: as §2
Candida dubliniensis [17] = assay: Antifungal activity against Candida dubliniensis after 20 hrs by agar dilution method
Candida albicans [18] = assay: Antifungal activity against Candida albicans after 20 hrs by agar dilution method
Procedure, shortened: (§4)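 Clinical Candida isolates purified and subcultured on SC, SCC and PDA media before testing. Compounds were dissolved in DMSO as a stock, then diluted into solid PDA medium to final concentrations of 0.0312 to 256.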

Pseudomonas aeruginosa [19] = assay: Antibacterial activity against Pseudomonas aeruginosa ATCC 27853 after 24 hrs by broth micro dilution method; conditions: ATCC 27853, 24 h; procedure, shortened: as §2
Candida dubliniensis [20] = assay: Fungicidal activity against Candida dubliniensis by micro dilution method
Candida tropicalis [21] = assay: Antifungal activity against Candida tropicalis after 20 hrs by agar dilution method
Candida tropicalis [22] = assay: Antifungal activity against Candida tropicalis clinical isolate after 20 hrs by agar dilution method
Candida albicans [23] = assay: Fungicidal activity against Candida albicans clinical isolate by micro dilution method
Pichia kudriavzevii [24] = assay: Fungicidal activity against Candida krusei by micro dilution method
Streptococcus pyogenes [25] = assay: Antibacterial activity against Streptococcus pyogenes clinical isolate after 24 hrs by disc diffusion method
Klebsiella pneumoniae [26] = assay: Antibacterial activity against Klebsiella pneumoniae clinical isolate after 24 hrs by disc diffusion method
Escherichia coli [27] = assay: Bactericidal activity against Escherichia coli ATCC 25922 after 18 to 24 hrs; conditions: read-out: MBC99.9; procedure, shortened: as §3
Staphylococcus aureus [28] = assay: Bactericidal activity against Staphylococcus aureus after 18 to 24 hrs; conditions: read-out: MBC99.9; procedure, shortened: as §3
Candida parapsilosis [29] = assay: Antifungal activity against Candida parapsilosis clinical isolate after 20 hrs by agar dilution method; conditions: Lodderomyces parapsilosis
Candida tropicalis [30] = assay: Fungicidal activity against Candida tropicalis by micro dilution method
Nakaseomyces glabratus [31] = assay: Fungicidal activity against Candida glabrata by micro dilution method
Pichia kudriavzevii [32] = assay: Antifungal activity against Candida krusei after 20 hrs by agar dilution method
Candida tropicalis [33] = assay: Fungicidal activity against Candida tropicalis clinical isolate by micro dilution method
Candida tropicalis [34] = assay: Fungicidal activity against fluconazole, itraconazole-resistant Candida tropicalis clinical isolate by micro dilution method
Candida albicans [35] = assay: Antifungal activity against fluconazole, itraconazole-resistant Candida albicans clinical isolate after 20 hrs by agar dilution method; procedure, shortened: as §4
Candida tropicalis [36] = assay: Antifungal activity against fluconazole, itraconazole-resistant Candida tropicalis clinical isolate after 20 hrs by agar dilution method; procedure, shortened: as §4
Candida albicans [37] = assay: Fungicidal activity against fluconazole, itraconazole-resistant Candida albicans clinical isolate by micro dilution method

SMILES	MIC (Klebsiella pneumoniae [1]) [µg/mL]	MIC (Streptococcus pyogenes [2]) [µg/mL]	MFC (Candida parapsilosis [3]) [µg/mL]	MFC (Candida parapsilosis [4]) [µg/mL]	MIC90 (Candida albicans [5]) [µg/mL]	diameter of the inhibition zone (DIZ) (Pseudomonas aeruginosa [6]) [mm]	MBC (Klebsiella pneumoniae [7]) [µg/mL]	diameter of the inhibition zone (DIZ) (Staphylococcus aureus [8]) [mm]	diameter of the inhibition zone (DIZ) (Escherichia coli [9]) [mm]	MFC (Candida albicans [10]) [µg/mL]	MIC (Staphylococcus aureus [11]) [µg/mL]	MIC90 (Nakaseomyces glabratus [12]) [µg/mL]	MBC (Streptococcus pyogenes [13]) [µg/mL]	MBC (Pseudomonas aeruginosa [14]) [µg/mL]	MIC90 (Candida parapsilosis [15]) [µg/mL]	MIC (Escherichia coli [16]) [µg/mL]	MIC90 (Candida dubliniensis [17]) [µg/mL]	MIC90 (Candida albicans [18]) [µg/mL]	MIC (Pseudomonas aeruginosa [19]) [µg/mL]	MFC (Candida dubliniensis [20]) [µg/mL]	also measured
CCCc1cc(CCCCCCCCC(=O)O)on1	50 (≈ 187 µM)	50 (≈ 187 µM)	> 256	> 256	> 256	31.2	> 100	19.2	25.7	> 256	50 (≈ 187 µM)	128 (≈ 479 µM)	100 (≈ 374 µM)	> 100	128 (≈ 479 µM)	50 (≈ 187 µM)	128 (≈ 479 µM)	> 256	100 (≈ 374 µM)	256 (≈ 957 µM)	MIC90 (Candida tropicalis [21]): > 256 µg/mL; MIC90 (Candida tropicalis [22]): 128 µg/mL (≈ 479 µM); MFC (Candida albicans [23]): > 256 µg/mL; MFC (Pichia kudriavzevii [24]): > 256 µg/mL; diameter of the inhibition zone (DIZ) (Streptococcus pyogenes [25]): 21.6 mm; diameter of the inhibition zone (DIZ) (Klebsiella pneumoniae [26]): 18.3 mm; MBC (Escherichia coli [27]): 100 µg/mL (≈ 374 µM); MBC (Staphylococcus aureus [28]): 100 µg/mL (≈ 374 µM); MIC90 (Candida parapsilosis [29]): 256 µg/mL (≈ 957 µM); MFC (Candida tropicalis [30]): > 256 µg/mL; MFC (Nakaseomyces glabratus [31]): > 256 µg/mL; MIC90 (Pichia kudriavzevii [32]): > 256 µg/mL; MFC (Candida tropicalis [33]): > 256 µg/mL
CCCC1=NOC(CCCCCCCCC(=O)OC)C1 (stereo not drawn)	100 (≈ 353 µM)	50 (≈ 176 µM)	> 256	> 256	> 256	30.1	> 100	18.1	25.1	> 256	50 (≈ 176 µM)	> 256	100 (≈ 353 µM)	> 100	> 256	100 (≈ 353 µM)	> 256	> 256	100 (≈ 353 µM)	> 256	MIC90 (Candida tropicalis [21]): > 256 µg/mL; MIC90 (Candida tropicalis [22]): > 256 µg/mL; MFC (Candida albicans [23]): 128 µg/mL (≈ 452 µM); MFC (Pichia kudriavzevii [24]): > 256 µg/mL; diameter of the inhibition zone (DIZ) (Streptococcus pyogenes [25]): 20.2 mm; diameter of the inhibition zone (DIZ) (Klebsiella pneumoniae [26]): 17.1 mm; MBC (Escherichia coli [27]): > 100 µg/mL; MBC (Staphylococcus aureus [28]): > 100 µg/mL; MIC90 (Candida parapsilosis [29]): > 256 µg/mL; MFC (Candida tropicalis [30]): > 256 µg/mL; MFC (Nakaseomyces glabratus [31]): > 256 µg/mL; MIC90 (Pichia kudriavzevii [32]): > 256 µg/mL; MFC (Candida tropicalis [33]): 128 µg/mL (≈ 452 µM)
CCCCCCCCC1C(CCC)=NOC1CCCCCCCC(=O)OC (stereo not drawn)	25 (≈ 65.5 µM)	25 (≈ 65.5 µM)	> 256	> 256	128 (≈ 335 µM)	31.3	100 (≈ 262 µM)	21.6	26.7	256 (≈ 671 µM)	25 (≈ 65.5 µM)	128 (≈ 335 µM)	50 (≈ 131 µM)	50 (≈ 131 µM)	> 256	25 (≈ 65.5 µM)	128 (≈ 335 µM)	128 (≈ 335 µM)	25 (≈ 65.5 µM)	> 256	MFC (Candida tropicalis [34]): 128 µg/mL (≈ 335 µM); MIC90 (Candida tropicalis [21]): 128 µg/mL (≈ 335 µM); MIC90 (Candida tropicalis [22]): 128 µg/mL (≈ 335 µM); MIC90 (Candida albicans [35]): > 256 µg/mL; MFC (Candida albicans [23]): > 256 µg/mL; MFC (Pichia kudriavzevii [24]): > 256 µg/mL; diameter of the inhibition zone (DIZ) (Streptococcus pyogenes [25]): 22.3 mm; diameter of the inhibition zone (DIZ) (Klebsiella pneumoniae [26]): 18.5 mm; MIC90 (Candida tropicalis [36]): > 256 µg/mL; MBC (Escherichia coli [27]): 50 µg/mL (≈ 131 µM); MBC (Staphylococcus aureus [28]): 100 µg/mL (≈ 262 µM); MIC90 (Candida parapsilosis [29]): 128 µg/mL (≈ 335 µM); MFC (Candida tropicalis [30]): > 256 µg/mL; MFC (Nakaseomyces glabratus [31]): > 256 µg/mL; MIC90 (Pichia kudriavzevii [32]): > 256 µg/mL; MFC (Candida tropicalis [33]): > 256 µg/mL
CCCCCC[C@@H](O)CC1C(CCC)=NOC1CCCCCCCC(=O)OC (stereo partly drawn)	25 (≈ 62.9 µM)	25 (≈ 62.9 µM)	128 (≈ 322 µM)	> 256	32 (≈ 80.5 µM)	32.5	100 (≈ 252 µM)	22.6	27.6	256 (≈ 644 µM)	25 (≈ 62.9 µM)	32 (≈ 80.5 µM)	50 (≈ 126 µM)	50 (≈ 126 µM)	32 (≈ 80.5 µM)	25 (≈ 62.9 µM)	32 (≈ 80.5 µM)	128 (≈ 322 µM)	25 (≈ 62.9 µM)	256 (≈ 644 µM)	MFC (Candida albicans [37]): > 256 µg/mL; MIC90 (Candida tropicalis [21]): 64 µg/mL (≈ 161 µM); MIC90 (Candida tropicalis [22]): 64 µg/mL (≈ 161 µM); MIC90 (Candida albicans [35]): 128 µg/mL (≈ 322 µM); MFC (Candida albicans [23]): 256 µg/mL (≈ 644 µM); MFC (Pichia kudriavzevii [24]): 128 µg/mL (≈ 322 µM); diameter of the inhibition zone (DIZ) (Streptococcus pyogenes [25]): 23.2 mm; diameter of the inhibition zone (DIZ) (Klebsiella pneumoniae [26]): 19.2 mm; MIC90 (Candida tropicalis [36]): > 256 µg/mL; MBC (Escherichia coli [27]): 50 µg/mL (≈ 126 µM); MBC (Staphylococcus aureus [28]): 50 µg/mL (≈ 126 µM); MIC90 (Candida parapsilosis [29]): 128 µg/mL (≈ 322 µM); MFC (Candida tropicalis [30]): > 256 µg/mL; MFC (Nakaseomyces glabratus [31]): 256 µg/mL (≈ 644 µM); MIC90 (Pichia kudriavzevii [32]): 64 µg/mL (≈ 161 µM); MFC (Candida tropicalis [33]): 256 µg/mL (≈ 644 µM)
